Experiments:
Assay type in all cases: functional, Homo sapiens
[1] = system: KM-20L2; assay: Tested for cytotoxic activity against colon cancer KM20L2 cell line
In short: (§1)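 Screened in a panel of 60 human cancer cell lines. The read-out was LC50, the concentration needed for 50% cell kill. Values were reported as log LC50 in a mean graph and plotted against the log of the panel mean LC50.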

[2] = system: UACC-257; assay: Tested for cytotoxic activity against melanoma UACC-257 cell line; in short: as §1
[3] = system: SNB-78; assay: Tested for cytotoxic activity against CNS cancer SNB-78 cell line; in short: as §1
[4] = system: CCRF-CEM; assay: Tested for cytotoxic activity against leukemia CCRF-CEM cell line; in short: as §1
[5] = system: SNB-75; assay: Tested for cytotoxic activity against CNS cancer SNB-75 cell line; in short: as §1
[6] = system: ACHN; assay: Tested for cytotoxic activity against renal cancer ACHN cell line; in short: as §1
[7] = system: HOP-92; assay: Tested for cytotoxic activity against non-small cell lung cancer HOP92 cell line; in short: as §1
[8] = system: M19-MEL; assay: Tested for cytotoxic activity against melanoma M19-MEL cell line; in short: as §1
[9] = system: SF-268; assay: Tested for cytotoxic activity against CNS cancer […] cell line; in short: as §1
[10] = system: IGROV-1; assay: Tested for cytotoxic activity against ovarian cancer IGROVI cell line; in short: as §1
[11] = system: OVCAR-3; assay: Tested for cytotoxic activity against ovarian cancer OVCAR -3 cell line; in short: as §1
[12] = system: HOP-18; assay: Tested for cytotoxic activity against non-small cell lung cancer HOP-18 cell line; in short: as §1
[13] = system: HT-29; assay: Tested for cytotoxic activity against colon cancer HT-29 cell line; in short: as §1
[14] = system: SK-MEL-5; assay: Tested for cytotoxic activity against melanoma SK-MEL-5 cell line; in short: as §1
[15] = system: SNB-19; assay: Tested for cytotoxic activity against CNS cancer SNB-19 cell line; in short: as §1
[16] = system: NCI-H23; assay: Tested for cytotoxic activity against non-small cell lung cancer NCI-H23 cell line; in short: as §1
[17] = system: MOLT-4; assay: Tested for cytotoxic activity against leukemia MOLT-4 cell line; in short: as §1
[18] = system: DMS-114; assay: Tested for cytotoxic activity against small cell lung cancer DMS114 cell line; in short: as §1
[19] = system: RXF 393; assay: Tested for cytotoxic activity against renal cancer RXF-393 cell line; in short: as §1
[20] = system: SK-MEL-28; assay: Tested for cytotoxic activity against melanoma SK-MEL-28; in short: as §1
[21] = system: NCI-H522; assay: Tested for cytotoxic activity against non-small cell lung cancer NCI-H522 cell line; in short: as §1
[22] = system: U-251; assay: Tested for cytotoxic activity against CNS cancer U251 cell line; in short: as §1
[23] = system: SF-539; assay: Tested for cytotoxic activity against CNS cancer […] cell line; in short: as §1
[24] = system: EKVX; assay: Tested for cytotoxic activity against non-small cell lung cancer […] cell line; in short: as §1
[25] = system: K562; assay: Tested for cytotoxic activity against leukemia K-562 cell line; in short: as §1
[26] = system: A549; assay: Tested for cytotoxic activity against non-small cell lung cancer A549/ATCC cell line; in short: as §1
[27] = system: SK-MEL-2; assay: Tested for cytotoxic activity against melanoma SK-MEL-2 cell line; in short: as §1
[28] = system: NCI-H322M; assay: Tested for cytotoxic activity against non-small cell lung cancer NCI-H322M cell line; in short: as §1
[29] = system: DLD-1; assay: Tested for cytotoxic activity against colon cancer DLD-1 cell line; in short: as §1
[30] = system: TK-10; assay: Tested for cytotoxic activity against renal cancer TK-10 cell line; in short: as §1
[31] = system: OVCAR-5; assay: Tested for cytotoxic activity against ovarian cancer OVCAR-5 cell line; in short: as §1
[32] = system: CAKI-1; assay: Tested for cytotoxic activity against renal cancer CAKI-1 cell line; in short: as §1
[33] = system: SW-620; assay: Tested for cytotoxic activity against colon cancer SW-620 cell line; in short: as §1
[34] = system: LOX IMVI; assay: Tested for cytotoxic activity against melanoma […] cell line; in short: as §1
[35] = system: OVCAR-4; assay: Tested for cytotoxic activity against ovarian cancer OVCAR-4 cell line; in short: as §1
[36] = system: UACC-62; assay: Tested for cytotoxic activity against melanoma UACC-62 cell line; in short: as §1
[37] = system: COLO 205; assay: Tested for cytotoxic activity against colon cancer COLO 205 cell line; in short: as §1
[38] = system: HOP-62; assay: Tested for cytotoxic activity against non-small cell lung cancer HOP-62 cell line; in short: as §1
[39] = system: XF498; assay: Tested for cytotoxic activity against CNS cancer XF498 cell line; in short: as §1
[40] = system: UO-31; assay: Tested for cytotoxic activity against renal cancer UO-31 cell line; in short: as §1
[41] = system: KM12; assay: Tested for cytotoxic activity against colon cancer KM-12 cell line; in short: as §1
[42] = system: LXFL 529; assay: Tested for cytotoxic activity against non-small cell lung cancer LXFL-529L cell line; in short: as §1
[43] = system: M14; assay: Tested for cytotoxic activity against melanoma M14 cell line; in short: as §1
[44] = system: NCI-H226; assay: Tested for cytotoxic activity against non-small cell lung cancer NCI-H226 cell line; in short: as §1
[45] = system: OVCAR-8; assay: Tested for cytotoxic activity against ovarian cancer OVCAR-8 cell line; in short: as §1
[46] = system: SF-295; assay: Tested for cytotoxic activity against CNS cancer SF-295 cell line; in short: as §1
[47] = system: Malme-3M; assay: Tested for cytotoxic activity against melanoma MALME-3M cell line; in short: as §1
[48] = system: 786-0; assay: Tested for cytotoxic activity against renal cancer 786-0 cell line; in short: as §1
[49] = system: SN12C; assay: Tested for cytotoxic activity against renal cancer SN12C cell line; in short: as §1
[50] = system: SK-OV-3; assay: Tested for cytotoxic activity against ovarian cancer SK-OV-3 cell line; in short: as §1

## CC(=O)OC1CCn2c1nc1c2C(=O)C(C)=C(N2CC2)C1=O (stereo not given)
[1]
  LC50: 6.64
[2]
  LC50: 6.71
[3]
  LC50: 5.39
[4]
  LC50: >4
[5]
  LC50: 7.56
[6]
  LC50: 6.53
[7]
  LC50: 5.14
[8]
  LC50: 5.12
[9]
  LC50: 5.67
[10]
  LC50: 5.85
[11]
  LC50: 6.34
[12]
  LC50: 6.64
[13]
  LC50: 6.03
[14]
  LC50: <8
[15]
  LC50: 6.54
[16]
  LC50: <8
[17]
  LC50: >4
[18]
  LC50: >4
[19]
  LC50: <8
[20]
  LC50: 7.59
[21]
  LC50: <8
[22]
  LC50: 6.53
[23]
  LC50: 7.89
[24]
  LC50: 6.55
[25]
  LC50: >4
[26]
  LC50: 5.44
[27]
  LC50: 7.61
[28]
  LC50: 6.63
[29]
  LC50: 7.66
[30]
  LC50: 6.06
[31]
  LC50: 6.53
[32]
  LC50: 5.53
[33]
  LC50: 6.22
[34]
  LC50: <8
[35]
  LC50: 7.19
[36]
  LC50: <8
[37]
  LC50: 4.82
[38]
  LC50: <8
[39]
  LC50: 7.09
[40]
  LC50: <8
[41]
  LC50: 7.02
[42]
  LC50: 7.33
[43]
  LC50: <8
[44]
  LC50: 7.09
[45]
  LC50: 7.09
[46]
  LC50: 6.47
[47]
  LC50: 7.26
[48]
  LC50: 7.36
[49]
  LC50: 7.12
[50]
  LC50: 6.36

— ChEMBL document CHEMBL1127055, “Pyrrolo[1,2-a]benzimidazole-based aziridinyl quinones. A new class of DNA cleaving agent exhibiting G and A base specificity” (1993)
